Results as given in ChEMBL document CHEMBL5143666, “Insights into the anticancer activity of chiral alkylidene-β-lactams and alkylidene-γ-lactams: Synthesis and biological investigation” (Bioorg Med Chem, 2022).
Active and inactive are the calls of the source. The rule behind the calls is not given here.

Legend:
A-375 [1] = test: Cytotoxicity against human A375 cells after 48 hrs by MTT assay; format: functional, cell-based; conditions: A-375, 48 h
In short: (§1)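 Cells seeded at 1×10^5 per well, attached overnight, then exposed to serial dilutions from 10 mM DMSO stocks (vehicle control 1% DMSO) for 48 or 72 h; triplicate wells. MTT 0.5 mg/mL, 4 h at 37 °C; formazan dissolved in acid isopropanol, absorbance read. IC50 from sigmoidal variable-slope fit of % metabolic activity vs log concentration; ≥2 independent experiments.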

OE19 [2] = test: Cytotoxicity against human OE19 cells after 48 hrs by MTT assay; format: functional, cell-based; conditions: OE19, 48 h; in short: as §1
HT-1080 = test: Cytotoxicity against human HT-1080 cells after 48 hrs by MTT assay; format: functional, cell-based; conditions: HT-1080, 48 h; in short: as §1
NCI-H1299 = test: Cytotoxicity against human H1299 cells after 48 hrs by MTT assay; format: functional, cell-based; conditions: NCI-H1299, 48 h; in short: as §1
A-375 [3] = test: Induction of apoptosis in human A375 cells assessed as viable cells at 10 uM after 48 hrs by annexin-v and PI staining based flow cytometry analysis (reference value: 93.63 +/- 1.37%); format: functional; conditions: read-out: Activity
A-375 [4] = test: Induction of apoptosis in human A375 cells assessed as late apoptotic cells at 10 uM after 48 hrs by annexin-v and PI staining based flow cytometry analysis (reference value: 1.83 +/- 0.41%); format: functional
A-375 [5] = test: Induction of apoptosis in human A375 cells assessed as necrotic cells at 10 uM after 48 hrs by annexin-v and PI staining based flow cytometry analysis (reference value: 1.17 +/- 0.41%); format: functional
A-375 [6] = test: Induction of cell cycle arrest in human A375 assessed as number of cells at G1 phase at 10 uM after 48 hrs by flow cytometry (reference value: 83.5 +/- 1.87 %); format: functional
A-375 [7] = test: Induction of cell cycle arrest in human A375 assessed as number of cells at G2/M phase at 10 uM after 48 hrs by flow cytometry (reference value: 5.17 +/- 0.75 %); format: functional
A-375 [8] = test: Effect on reactive oxygen production in human A375 cells assessed as decrease in peroxide level at 10 uM after 48 hrs by DCFH2-DA staining based spectrophotometry; format: functional, cell-based
In short: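 A375 cells (5×10^5) attached overnight, exposed at 5 or 10 μM for 8 or 48 h. Intracellular peroxides measured with 5 μM DCFH2-DA, 45 min at 37 °C in the dark; after washing, fluorescence read at ex 485 / em 528 nm. Mean ± SD of two independent experiments in duplicate.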

[9] = biological target: Matrix metalloproteinase-9 (Homo sapiens) (UniProt P14780); test: Inhibition of MMP9 in human HT-1080 cells at 10 uM by gelatin zymography; format: cell-based
Matrix metalloproteinase-9 (Homo sapiens), sequence (P14780 whole entry): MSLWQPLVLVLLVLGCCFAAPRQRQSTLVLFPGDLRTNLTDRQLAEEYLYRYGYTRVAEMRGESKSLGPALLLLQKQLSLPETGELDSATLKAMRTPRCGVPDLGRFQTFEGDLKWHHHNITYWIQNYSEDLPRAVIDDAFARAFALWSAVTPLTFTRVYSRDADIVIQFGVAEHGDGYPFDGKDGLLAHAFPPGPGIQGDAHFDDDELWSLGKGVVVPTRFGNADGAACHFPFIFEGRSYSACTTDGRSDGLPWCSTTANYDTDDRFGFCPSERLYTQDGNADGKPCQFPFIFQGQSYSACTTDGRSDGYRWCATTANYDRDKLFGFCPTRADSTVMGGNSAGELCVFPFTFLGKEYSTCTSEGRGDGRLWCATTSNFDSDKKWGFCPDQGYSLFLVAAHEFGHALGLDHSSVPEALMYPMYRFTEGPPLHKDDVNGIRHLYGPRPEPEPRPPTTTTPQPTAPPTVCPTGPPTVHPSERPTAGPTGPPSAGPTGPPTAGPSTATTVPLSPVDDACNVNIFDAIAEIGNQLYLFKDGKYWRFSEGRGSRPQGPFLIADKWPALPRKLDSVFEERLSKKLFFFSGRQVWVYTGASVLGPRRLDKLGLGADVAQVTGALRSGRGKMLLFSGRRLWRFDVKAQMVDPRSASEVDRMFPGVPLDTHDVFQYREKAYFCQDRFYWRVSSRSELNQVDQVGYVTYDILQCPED

A-375 [10] = test: Induction of cell cycle arrest in human A375 assessed as number of cells at S phase at 10 uM after 48 hrs by flow cytometry (reference value: 11.33 +/- 1.86 %)
OE19 [11] = test: Cytotoxicity against human OE19 cells after 72 hrs by MTT assay; format: functional, cell-based; conditions: OE19, 72 h; in short: as §1
A-375 [12] = test: Induction of apoptosis in human A375 assessed as formation of bleb at 5 to 10 uM after 48 hrs by May-Grunwald- Giemsa staining based optical microscopic analysis; format: functional, cell-based; conditions: dose 5-10 µM
In short: (§2)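 A375 cells exposed to 5 or 10 μM for 48 h, stained with May-Grünwald Giemsa and examined by optical microscopy at 50x. Representative images taken at random for each condition.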

A-375 [13] = test: Induction of apoptosis in human A375 assessed as loss of cell integrity at 5 to 10 uM after 48 hrs by May-Grunwald- Giemsa staining based optical microscopic analysis; format: functional; conditions: dose 5-10 µM; in short: as §2
A-375 [14] = test: Induction of cell cycle arrest in human A375 assessed as number of cells at G1 phase at 5 uM after 48 hrs by flow cytometry (reference value: 83.5 +/- 1.87 %); format: functional
A-375 [15] = test: Induction of cell cycle arrest in human A375 assessed as number of cells at S phase at 5 uM after 48 hrs by flow cytometry (reference value: 11.33 +/- 1.86 %); format: functional
A-375 [16] = test: Induction of cell cycle arrest in human A375 assessed as number of cells at G2/M phase at 5 uM after 48 hrs by flow cytometry (reference value: 5.17 +/- 0.75 %); format: functional

inhibition [9] | Compound | IC50 (A-375 [1]) | IC50 (OE19 [2]) | IC50 (HT-1080) | IC50 (NCI-H1299) | other results
Active | CC1(C)S[C@@H]2/C(=C\C(=O)OC(c3ccccc3)c3ccccc3)C(=O)N2[C@H]1C(=O)OC(c1ccccc1)c1ccccc1 | 9.1 µM | 21.6 µM | 15.2 µM | 22.4 µM | viability at 10 µM (A-375 [3]): 73.5%; Activity (A-375 [4]): 7.75%; Activity (A-375 [5]): 14.75%; Activity (A-375 [6]): 67.67%; Activity (A-375 [7]): 13%; Activity (A-375 [8]): Active; Activity (A-375 [10]): 15.33%
 | CC(=O)/C=C1/C(=O)N2[C@@H]1SC(C)(C)[C@@H]2C(=O)OC(c1ccccc1)c1ccccc1 | 63 µM | 51.9 µM | 20.8 µM | 24.2 µM | 
 | CC1(C)[C@H](C(=O)OC(c2ccccc2)c2ccccc2)N2C(=O)/C(=C/C(=O)c3ccccc3)[C@H]2[S+]1[O-] (some centres undefined) | 4.5 µM | 23.7 µM | 65.5 µM | 92.4 µM | viability at 10 µM (A-375 [3]): 89.2%; Activity (A-375 [4]): 4.17%; Activity (A-375 [5]): 3%
 | CC1(C)S[C@@H]2/C(=C\C(=O)c3ccco3)C(=O)N2[C@H]1C(=O)OC(c1ccccc1)c1ccccc1 | 26 µM | 54.3 µM | 45.5 µM | 61.5 µM | 
 | CC(=O)/C=C1\C[C@H]2SC(C)(C)[C@H](C(=O)OC(c3ccccc3)c3ccccc3)N2C1=O | > 100 µM | > 100 µM | > 100 µM | > 100 µM | 
 | CC1(C)S[C@@H]2/C(=C\C(=O)c3ccc(C(F)(F)F)cc3)C(=O)N2[C@H]1C(=O)OC(c1ccccc1)c1ccccc1 | 26.7 µM | 15.6 µM |  |  | 
52.9% | COC(=O)/C=C1\C[C@H]2SC(C)(C)[C@H](C(=O)OC(c3ccccc3)c3ccccc3)N2C1=O | > 100 µM | 99.7 µM |  |  | 
61.4% | CC1(C)S[C@@H]2C/C(=C\C(=O)c3ccccc3)C(=O)N2[C@H]1C(=O)OC(c1ccccc1)c1ccccc1 | > 100 µM | 73.3 µM |  |  | 
Active | CCOC(=O)/C=C1/C(=O)N2[C@@H]1SC(C)(C)[C@@H]2C(=O)OC(c1ccccc1)c1ccccc1 | 7 µM | 11.2 µM | 25.1 µM | 15 µM | IC50 (OE19 [11]): 5.3 µM; viability at 10 µM (A-375 [3]): 63%; Activity (A-375 [4]): 11.5%; Activity (A-375 [5]): 20.8%; Activity (A-375 [6]): 61.65%; Activity (A-375 [7]): 12.5%; Activity (A-375 [8]): Active; Activity (A-375 [10]): 25.75%
 | COC(=O)/C=C1/C(=O)N2[C@@H]1SC(C)(C)[C@@H]2C(=O)OC(c1ccccc1)c1ccccc1 | 24.6 µM | 20.2 µM |  |  | 
 | CC1(C)S[C@@H]2/C(=C\C(=O)c3cc(C(F)(F)F)cc(C(F)(F)F)c3)C(=O)N2[C@H]1C(=O)OC(c1ccccc1)c1ccccc1 | 39.2 µM | 48.5 µM |  |  | 
 | CC1(C)[C@H](C(=O)OC(c2ccccc2)c2ccccc2)N2C(=O)/C(=C/C(=O)c3ccccc3)[C@H]2S1(=O)=O | 17.5 µM | 53.1 µM | 19.5 µM | 50.1 µM | 
 | CC1(C)S[C@@H]2/C(=C\C(=O)c3ccc(Cl)cc3)C(=O)N2[C@H]1C(=O)OC(c1ccccc1)c1ccccc1 | 48.6 µM | 14.6 µM |  |  | 
 | CC1(C)[C@H](C(=O)OC(c2ccccc2)c2ccccc2)N2C(=O)/C(=C/C(=O)c3ccc([N+](=O)[O-])cc3)[C@H]2[S+]1[O-] (some centres undefined) | 48.2 µM | 92.4 µM |  |  | 
 | CC1(C)S[C@@H]2/C(=C\C(=O)c3ccc4ccccc4c3)C(=O)N2[C@H]1C(=O)OC(c1ccccc1)c1ccccc1 | 36.5 µM | 19.5 µM |  |  | 
 | CC1(C)S[C@@H]2/C(=C\C(=O)c3ccc(Br)cc3)C(=O)N2[C@H]1C(=O)OC(c1ccccc1)c1ccccc1 | 29.7 µM | 13.8 µM |  |  | 
Active | CC1(C)S[C@@H]2/C(=C\C(=O)c3ccc(F)cc3)C(=O)N2[C@H]1C(=O)OC(c1ccccc1)c1ccccc1 | 17.8 µM | 12.1 µM | 11.2 µM | 25.2 µM | IC50 (OE19 [11]): 10.7 µM
Active | CC1(C)S[C@@H]2/C(=C\C(=O)c3ccccc3)C(=O)N2[C@H]1C(=O)OC(c1ccccc1)c1ccccc1 | 22.8 µM | 12.8 µM | 21.1 µM | 39 µM | IC50 (OE19 [11]): 8.6 µM
 | CC1(C)S[C@@H]2/C(=C\C(=O)c3cc(F)cc(F)c3)C(=O)N2[C@H]1C(=O)OC(c1ccccc1)c1ccccc1 | 19.1 µM | 17.6 µM |  |  | 
 | CC1(C)S[C@@H]2/C(=C\C(=O)c3ccc([N+](=O)[O-])cc3)C(=O)N2[C@H]1C(=O)OC(c1ccccc1)c1ccccc1 | 50.3 µM | 44.1 µM |  |  | 
Active | CC1(C)S[C@@H]2/C(=C\C(=O)OCc3ccccc3)C(=O)N2[C@H]1C(=O)OC(c1ccccc1)c1ccccc1 | 7.1 µM | 8.2 µM | 11.7 µM | 9.4 µM | IC50 (OE19 [11]): 4.6 µM; viability at 10 µM (A-375 [3]): 56.2%; Activity (A-375 [4]): 13%; Activity (A-375 [5]): 24%; Activity (A-375 [12]): Active; Activity (A-375 [13]): Active; Activity (A-375 [14]): 71.25%; Activity (A-375 [15]): 19.5%; Activity (A-375 [16]): 8.75%; Activity (A-375 [6]): 58.33%; Activity (A-375 [7]): 12%; Activity (A-375 [8]): Active; Activity (A-375 [10]): 29.67%
 | CC1(C)[C@H](C(=O)OC(c2ccccc2)c2ccccc2)N2C(=O)/C(=C/C(=O)c3ccc([N+](=O)[O-])cc3)[C@H]2S1(=O)=O | 76.7 µM | 95.5 µM |  |  | 
